ChEMBL document CHEMBL1124821, “Design of an antithrombotic-antihypertensive agent (Wy 27569). Synthesis and evaluation of a series of 2-heteroaryl-substituted dihydropyridines” (J Med Chem, 1990)
“And” between values parts separate entries of the source, which are not always exact repeats. Equal entries are not always repeated.

Experiments:
[1] = test system: Rattus norvegicus; assay: Reduction in blood pressure of rats, 2 hr after 0.03 mmol/kg p.o. administration; type: functional
Method in brief: (§1)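 Female SHR (250–300 g) kept in 37 °C constant-temperature housing; systolic pressure measured by tail-cuff with a pneumatic pulse transducer. Rats below 155 mmHg discarded. Groups of four given a single oral dose in 0.5% (hydroxypropyl)methylcellulose–0.9% saline (10 mL/kg) or vehicle alone; pressure recorded before dosing and at 2, 6 and 24 h. Analysed by analysis of variance.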

[2] = test system: Rattus norvegicus; assay: The compound was tested for plasma levels of TXB2 in rats after 2 hr following dose 3(mg/kg) in oral administration. (p<0.05); type: functional, organism-based
Method in brief: (§2)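 Female normotensive rats killed by CO₂ asphyxiation 2 h after oral dosing with compound or vehicle (n = 10–13 per group). Blood taken from the posterior vena cava with 1% EDTA, centrifuged at once (10000g, 10 min), and plasma stored at –30 °C. TXB₂ and 6-KPGF1α measured by radioimmunoassay, in pg/mL, mean ± SEM. p < 0.05 versus controls taken as significant.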

[3] = test system: Rattus norvegicus; assay: The compound was tested for plasma levels of TXB2 in rats after 2 hr following dose 10(mg/kg) in oral administration.; type: functional, organism-based; method in brief: as §2
[4] = species: Homo sapiens; assay: The compound was tested for effects of compound on TXB2 production at molar concentration of 10e-4 in human platelet rich plasma; type: functional
[5] = species: Homo sapiens; assay: The compound was tested for effects of compound on TXB2 production at molar concentration of 10e-7 in human platelet rich plasma; type: functional
[6] = species: Homo sapiens; assay: The compound was tested for effects of compound on 6-KPGF1alpha production at molar concentration of 10e-4 in human platelet rich plasma; type: functional
[7] = species: Homo sapiens; assay: The compound was tested for effects of compound on TXB2 production at molar concentration of 10e-5 in human platelet rich plasma; type: functional
[8] = species: Homo sapiens; assay: The compound was tested for effects of compound on TXB2 production at molar concentration of 10e-3 in human platelet rich plasma; type: functional
[9] = species: Homo sapiens; assay: The compound was tested for effects of compound on 6-KPGF1alpha production at molar concentration of 10e-5 in human platelet rich plasma; type: functional
[10] = test system: Rattus norvegicus; assay: The compound was tested for plasma levels of TXB2 in rats after 2 hr following dose 3(mg/kg) in oral administration.; type: functional, organism-based; method in brief: as §2
[11] = species: Homo sapiens; assay: The compound was tested for effects of compound on 6-KPGF1alpha production at molar concentration of 10e-7 in human platelet rich plasma; type: functional
[12] = species: Homo sapiens; assay: The compound was tested for effects of compound on TXB2 production at molar concentration of 10e-6 in human platelet rich plasma; type: functional
[13] = species: Homo sapiens; assay: The compound was tested for effects of compound on 6-KPGF1alpha production at molar concentration of 10e-6 in human platelet rich plasma; type: functional
[14] = species: Homo sapiens; assay: The compound was tested for effects of compound on 6-KPGF1alpha production at molar concentration of 10e-3 in human platelet rich plasma; type: functional
[15] = test system: Rattus norvegicus; assay: The compound was tested for reducing blood pressure in rats after 6 hours of 0.003 mmol/kg oral administration.; type: functional; method in brief: as §1
[16] = test system: Rattus norvegicus; assay: The compound was tested for reducing blood pressure in rats after 6 hours of 0.03 mmol/kg oral administration.; type: functional; method in brief: as §1
[17] = test system: Rattus norvegicus; assay: The compound was tested for reducing blood pressure in rats after 2 hours of 0.003 mmol/kg oral administration.; type: functional; method in brief: as §1
[18] = biological target: Thromboxane-A synthase (Oryctolagus cuniculus); assay: Inhibition of Thromboxane A2 synthase in rabbit platelets in vitro
[19] = species: Homo sapiens; assay: The compound was tested for effects of compound on TXB2 production at different molar concentration of 10e-3 in human platelet rich plasma; type: functional
[20] = species: Homo sapiens; assay: The compound was tested for effects of compound on TXB2 production at different molar concentration of 10e-6 in human platelet rich plasma; type: functional
[21] = species: Homo sapiens; assay: The compound was tested for effects of compound on TXB2 production at different molar concentration of 10e-7 in human platelet rich plasma; type: functional
[22] = species: Homo sapiens; assay: The compound was tested for effects of compound on TXB2 production at different molar concentration of 10e-5 in human platelet rich plasma; type: functional
[23] = test system: Rattus norvegicus; assay: The compound was tested for plasma levels of 6-KPGF1alpha in rats after 2 hr following dose 10(mg/kg) in oral administration.; type: functional, organism-based; method in brief: as §2
[24] = test system: Rattus norvegicus; assay: The compound was tested for plasma levels of 6-KPGF1alpha in rats after 2 hr following dose 3(mg/kg) in oral administration. (p<0.05); type: functional, organism-based; method in brief: as §2
[25] = species: Homo sapiens; assay: The compound was tested for effects of compound on TXB2 production at different molar concentration of 10e-4 in human platelet rich plasma; type: functional
[26] = test system: Rattus norvegicus; assay: The compound was tested for plasma levels of 6-KPGF1alpha in rats after 2 hr following dose 3(mg/kg) in oral administration; type: functional, organism-based; method in brief: as §2
[27] = test system: Rattus norvegicus; assay: The compound was tested for reducing blood pressure in rats after 6 hours of 0.03 mmol/kg oral administration; type: functional; method in brief: as §1
[28] = test system: Rattus norvegicus; assay: The compound was tested for reducing blood pressure in rats after 2 hours of 0.003 mmol/kg oral administration; type: functional; method in brief: as §1
[29] = test system: Rattus norvegicus; assay: The compound was tested for plasma levels of 6-KPGF1alpha in rats after 2 hr following dose 0.3(mg/kg) in oral administration; type: functional, organism-based; method in brief: as §2
[30] = test system: Rattus norvegicus; assay: The compound was tested for reducing blood pressure in rats after 2 hours of 0.03 mmol/kg oral administration; type: functional; method in brief: as §1
[31] = test system: Rattus norvegicus; assay: The compound was tested for plasma levels of TXB2 in rats after 2 hr following dose 0.3(mg/kg) in oral administration; type: functional, organism-based; method in brief: as §2
[32] = test system: Rattus norvegicus; assay: The compound was tested for plasma levels of TXB2 in rats after 2 hr following dose 1(mg/kg) in oral administration; type: functional, organism-based; method in brief: as §2
[33] = test system: Rattus norvegicus; assay: The compound was tested for plasma levels of TXB2 in rats after 2 hr following dose 10(mg/kg) in oral administration; type: functional, organism-based; method in brief: as §2
[34] = test system: Rattus norvegicus; assay: The compound was tested for plasma levels of TXB2 in rats after 2 hr following dose 3(mg/kg) in oral administration (P<0.05); type: functional, organism-based; method in brief: as §2

For `CCO/C(O)=C1\C(COCc2cccnc2)=NC(C)=C(C(=O)OC)C1c1cccc([N+](=O)[O-])c1.Cl` (stereo unspecified), the “Decrease in blood pressure” value [1] was 18%.

In the case of `O=C(O)c1ccc(OCCn2ccnc2)cc1` [DAZOXIBEN], the Plasma level [2] is reported as 384 pg/mL, the Plasma level [3] is reported as 270 pg/mL and 202 pg/mL and the Production [4] is reported as 5%. For the same compound, the Production [5] was 97.5%, the Production [6] was 460% and the Production [7] was 21%. For the same compound, the Production [8] was 2%, the Production [9] was 603% and the Plasma level [10] was 384 pg/mL. For the same compound, the Production [11] was 115%, the Production [12] was 69% and the Production [13] was 463%. It also gave a Production [14] of 345%.

In the case of `CCO/C(O)=C1\C(Cn2ccnc2)=NC(C)=C(C(=O)OC)C1c1ccccc1[N+](=O)[O-]` (stereo unspecified), the “Decrease in blood pressure” value [15] is reported as 14%, the “Decrease in blood pressure” value [1] is reported as 59% and the “Decrease in blood pressure” value [16] is reported as 56%. The “Decrease in blood pressure” value [17] was 44%.

In the case of `Br.CCO/C(O)=C1\C(Cn2ccnc2)=NC(C)=C(C(=O)OC)C1c1c(F)cccc1Cl` (stereo unspecified), the “Decrease in blood pressure” value [1] is reported as 48% and 35% and the IC50 [18] is reported as 19.5 µM.

Work on `CCO/C(O)=C1\C(Cn2ccnc2)=NC(C)=C(C(=O)OC)C1c1ccccc1Cl` (stereo unspecified) yielded a Decrease in blood pressure [1] of 31%, a Decrease in blood pressure [16] of 15% and an IC50 [18] of 0.5 µM.

In the case of `CCO/C(O)=C1\C(COCCc2cccnc2)=NC(C)=C(C(=O)OC)C1c1cccc([N+](=O)[O-])c1.Cl` (stereo unspecified), the “Decrease in blood pressure” value [1] is reported as 40%.

`CCOC(=O)C1=C(C)NC(C)=C(C(=O)OC)C1c1cccc([N+](=O)[O-])c1` (stereo unspecified) [NITRENDIPINE] was tested, and the Production [19] was 35%, the Production [20] was 84% and the Plasma concentration [3] was 562 pg/mL. The “Decrease in blood pressure” value [1] was 33%, the Production [6] was 121% and the Production [21] was 87%. It also gave a Production [22] of 81%, a Plasma concentration [23] of 60 pg/mL and a Production [9] of 136%. For the same compound, the Plasma concentration [24] was 62 pg/mL, the Plasma concentration [10] was 564 pg/mL and the Production [11] was 112%. It also gave a Production [25] of 40%, a Production [13] of 113% and a Production [14] of 96%.

Work on `CCOC(=O)C1=C(C)N=C(CCn2ccnc2)/C(=C(/O)OCC)C1c1ccccc1[N+](=O)[O-].O=C(O)/C=C\C(=O)O` (stereo unspecified) yielded a Decrease in blood pressure [1] of 44% and an IC50 [18] of 2.3 µM.

Work on `CCOC(=O)C1=C(CCn2ccnc2)N=C(CCn2ccnc2)/C(=C(/O)OCC)C1c1cccc([N+](=O)[O-])c1` (stereo unspecified) yielded an IC50 [18] of 5.3 µM.

In the case of `CCO/C(O)=C1\C(Cn2ccnc2)=NC(C)=C(C(=O)OC)C1c1cccc(C(F)(F)F)c1Cl` (stereo unspecified), the “Decrease in blood pressure” value [1] is reported as 60%, the “Decrease in blood pressure” value [16] is reported as 52% and the “Decrease in blood pressure” value [17] is reported as 16%.

For `CCO/C(O)=C1\C(Cn2ccnc2)=NC(C)=C(C(=O)OC)C1c1ccccc1OC(F)F` (stereo unspecified), the “Decrease in blood pressure” value [1] was 55% and 48%.

For `CCO/C(O)=C1\C(C)=NC(Cn2ccnc2)=C(C(=O)OC)C1c1ccccc1OC(F)F` (stereo unspecified), the “Decrease in blood pressure” value [1] was 48%, the “Decrease in blood pressure” value [16] was 31% and the IC50 [18] was 25 µM.

Compound `CCOC(=O)C1=C(COc2cccnc2)NC(C)=C(C(=O)OC)C1c1cccc([N+](=O)[O-])c1.Cl` (stereo unspecified) has a Decrease in blood pressure [1] of 40%.

Compound `CCO/C(O)=C1\C(C)=NC(Cn2ccnc2)=C(C(=O)OC)C1c1cccc(C(F)(F)F)c1Cl` (stereo unspecified) has a Decrease in blood pressure [1] of 16% and an IC50 [18] of 125 µM.

For `CCO/C(O)=C1\C(Cn2ccnc2)=NC(C)=C(C(=O)OC)C1c1cccc([N+](=O)[O-])c1.Cl` (stereo unspecified), the Production [19] was 0%, the Plasma level [26] was 68 pg/mL and the “Decrease in blood pressure” value [27] was 38% and 28%. The Production [5] was 92%, the Production [6] was 431% and the “Decrease in blood pressure” value [28] was 34%. The Plasma level [29] was 22 pg/mL, the “Decrease in blood pressure” value [30] was 51% and the Plasma level [31] was 484 pg/mL. The Production [7] was 43%, the Plasma level [23] was 94 pg/mL and the Plasma level [32] was 402 pg/mL. The Plasma level [33] was 280 pg/mL, the Production [9] was 119% and the Production [11] was 100%. For the same compound, the Production [25] was 10%, the Production [12] was 67% and the Plasma level [34] was 330 pg/mL. For the same compound, the Production [13] was 112% and the Production [14] was 460%.

`CCO/C(O)=C1\C(Cn2ccnc2)=NC(Cn2ccnc2)=C(C(=O)OC)C1c1cccc([N+](=O)[O-])c1` (stereo unspecified) gave an IC50 [18] of 0.6 µM.

For `COC(=O)C1=C(C)N=C(Cn2ccnc2)/C(=C(/O)OC)C1c1cccc([N+](=O)[O-])c1.Cl` (stereo unspecified), the “Decrease in blood pressure” value [1] was 42% and the “Decrease in blood pressure” value [16] was 27%.

In the case of `CCO/C(O)=C1\C(COCCn2ccnc2)=NC(C)=C(C(=O)OC)C1c1cccc([N+](=O)[O-])c1.Cl` (stereo unspecified), the “Decrease in blood pressure” value [27] is reported as 42% and the “Decrease in blood pressure” value [1] is reported as 56%.

`CCO/C(O)=C1\C(C)=NC(Cn2ccnc2)=C(C(=O)OC)C1c1cccc([N+](=O)[O-])c1` (stereo unspecified) showed an IC50 [18] of 2.2 µM.

`CCOC(=O)C1=C(C)N=C(Cn2ccnc2)/C(=C(/O)OCC)C1c1cccc([N+](=O)[O-])c1.Cl` (stereo unspecified) was tested, and the “Decrease in blood pressure” value [1] was 47% and the “Decrease in blood pressure” value [16] was 13%.

`CCO/C(O)=C1\C(Cn2ccnc2)=NC(C)=C(C(=O)OC(C)C)C1c1cccc([N+](=O)[O-])c1.Cl` (stereo unspecified) was tested, and the “Decrease in blood pressure” value [1] was 21% and the “Decrease in blood pressure” value [16] was 19%.

In the case of `CCO/C(O)=C1\C(Cn2ccnc2)=NC(C)=C(C(=O)OC)C1c1cccc(Cl)c1Cl` (stereo unspecified), the “Decrease in blood pressure” value [15] is reported as 20%, the “Decrease in blood pressure” value [1] is reported as 54% and the “Decrease in blood pressure” value [16] is reported as 49%. The “Decrease in blood pressure” value [17] was 40%.
